Converted amounts (≈) assume the structure as drawn.
Tests used:
Assay type in all cases: functional
[1] = test system: Mycobacterium tuberculosis; experiment: Antimicrobial activity against wild type Mycobacterium tuberculosis 210 after 4 weeks by 7H agar proportion method
Method in brief: (§1)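 Parental M. tuberculosis strain 210 with no EMB exposure. EMB MIC determined in parallel by 7H10 agar proportion and radiometric Bactec 460TB.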

[2] = test system: Mycobacterium tuberculosis; experiment: Antimicrobial activity against wild type Mycobacterium tuberculosis NJT210CGG-CAG after 4 weeks; settings: 672 h
Method in brief: (§2)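 Isogenic embB mutants made by allelic exchange in strain 210. PCR-built fragments carried the codon of interest; double-crossover colonies were screened by molecular beacon assay and confirmed by direct embB sequencing. MICs of EMB, INH and RIF were determined by radiometric Bactec 460TB and 7H10 agar proportion, alongside parent 210.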

[3] = test system: Mycobacterium tuberculosis; experiment: Antimicrobial activity against wild type Mycobacterium tuberculosis 16C10 after 4 weeks by Bactec 460TB method; settings: 16C10, 672 h
Method in brief: (§3)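 EMB MIC by radiometric Bactec 460TB liquid method for clones from strain 210. The clones were selected on 7H10 containing 8, 16 or 32 µg/ml EMB final (~10^9 cells plated, 37°C, 4 weeks), then subcultured in 7H9 without EMB before MIC testing. embCAB was genotyped.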

[4] = test system: Mycobacterium tuberculosis; experiment: Antimicrobial activity against wild type Mycobacterium tuberculosis 8C6 after 4 weeks by 7H agar proportion method
Method in brief: (§4)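 EMB MIC by 7H10 agar proportion for clones selected from M. tuberculosis strain 210. About 10^9 cells from liquid culture (OD600 ~1.5, resuspended in 7H9) were plated on 7H10 with EMB at 8, 16 or 32 µg/ml final, incubated 37°C for 4 weeks. Colonies were subcultured in EMB-free 7H9 before testing, and embCAB was genotyped.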

[5] = test system: Mycobacterium tuberculosis; experiment: Antimicrobial activity against wild type Mycobacterium tuberculosis 8C3 after 4 weeks by Bactec 460TB method; settings: 8C3, 672 h
[6] = test system: Mycobacterium tuberculosis; experiment: Antimicrobial activity against wild type Mycobacterium tuberculosis 16C12 after 4 weeks by 7H agar proportion method; method in brief: as §4
[7] = test system: Mycobacterium tuberculosis; experiment: Antimicrobial activity against wild type Mycobacterium tuberculosis 16C10 after 4 weeks by 7H agar proportion method; method in brief: as §4
[8] = test system: Mycobacterium tuberculosis; experiment: Antimicrobial activity against wild type Mycobacterium tuberculosis 210 after 4 weeks by Bactec 460TB method; settings: Mycobacterium tuberculosis, 210, 672 h; method in brief: as §1
[9] = test system: Mycobacterium tuberculosis; experiment: Antimicrobial activity against wild type Mycobacterium tuberculosis 8C2 after 4 weeks by Bactec 460TB method; settings: 8C2, 672 h; method in brief: as §3
[10] = test system: Mycobacterium tuberculosis; experiment: Antimicrobial activity against wild type Mycobacterium tuberculosis 8C2 after 4 weeks by 7H agar proportion method; method in brief: as §4
[11] = test system: Mycobacterium tuberculosis; experiment: Antimicrobial activity against wild type Mycobacterium tuberculosis 8C1 after 4 weeks by 7H agar proportion method; method in brief: as §4
[12] = test system: Mycobacterium tuberculosis; experiment: Antimicrobial activity against wild type Mycobacterium tuberculosis 8C6 after 4 weeks by Bactec 460TB method; settings: 8C6, 672 h
[13] = test system: Mycobacterium tuberculosis; experiment: Antimicrobial activity against wild type Mycobacterium tuberculosis 16C12 assessed as inhibition of growth after 4 weeks by Bactec 460TB method; settings: 16C12, 672 h; method in brief: as §3
[14] = test system: Mycobacterium tuberculosis; experiment: Antimicrobial activity against wild type Mycobacterium tuberculosis 210 after 4 weeks; settings: Mycobacterium tuberculosis, 210, 672 h; method in brief: as §2
[15] = test system: Mycobacterium tuberculosis; experiment: Antimicrobial activity against wild type Mycobacterium tuberculosis 8C1 after 4 weeks by Bactec 460TB method; settings: 8C1, 672 h; method in brief: as §3

Work on `CC[C@@H](CO)NCCN[C@@H](CC)CO` [ETHAMBUTOL] yielded an MIC [1] of 2 µg/mL (≈ 9.79 µM), an MIC [2] of 2 µg/mL (≈ 9.79 µM) and an MIC [3] of 2 µg/mL (≈ 9.79 µM). The MIC [4] was 4 µg/mL (≈ 19.6 µM), the MIC [5] was 4 µg/mL (≈ 19.6 µM) and the MIC [6] was 8 µg/mL (≈ 39.2 µM). It also gave an MIC [7] of 6 µg/mL (≈ 29.4 µM), an MIC [8] of 2 µg/mL (≈ 9.79 µM) and an MIC [9] of 4 µg/mL (≈ 19.6 µM). It also gave an MIC [10] of 8 µg/mL (≈ 39.2 µM), an MIC [11] of 6 µg/mL (≈ 29.4 µM) and an MIC [12] of 2 µg/mL (≈ 9.79 µM). The MIC [13] was 3 µg/mL (≈ 14.7 µM), the MIC [14] was 2 µg/mL (≈ 9.79 µM) and the MIC [15] was 2 µg/mL (≈ 9.79 µM).

For `NNC(=O)c1ccncc1` [ISONIAZID], the MIC [2] was 0.05 µg/mL (≈ 0.365 µM) and the MIC [14] was 0.05 µg/mL (≈ 0.365 µM).

Work on `CO[C@H]1/C=C/O[C@@]2(C)Oc3c(C)c(O)c4c(O)c(c(/C=N/N5CCN(C)CC5)c(O)c4c3C2=O)NC(=O)/C(C)=C\C=C\[C@H](C)[C@H](O)[C@@H](C)[C@@H](O)[C@@H](C)[C@H](OC(C)=O)[C@@H]1C` [RIFAMPIN] yielded an MIC [2] of 0.05 µg/mL (≈ 0.0608 µM) and an MIC [14] of 0.05 µg/mL (≈ 0.0608 µM).
